Values after ≈ are worked out from the molar mass of the structure shown. Values joined by “and” are separate entries in the source; they are usually repeats but may differ in a detail not shown here. Identical values can stand only once. “Also recorded” adds a separate entry of the source. Counter-ions that a name gives are not always drawn. Like-named read-outs stand apart in the source and are kept apart here. Marks after values point to notes of the source that are not given here.
Tests used:
[1] = tested on: mouse hepatitis virus (MHV); experiment: microbe, parasite or virus in culture; assay type: cell-based, murine coronavirus; settings: for IC50: read-out: IC50 against MHV
[2] = tested on: CCL9.1 cells
[3] = tested on: DENV-2 New Guinea C strain; experiment: DENV-2 plaque reduction neutralization test; assay type: cell-based, dengue virus type 2; settings: for Selectivity index (DENV-2): CC50/IC50, '>' values with absence of cytotoxicity; for IC50: Dengue virus, DENV2, BHK-21, read-out: IC50 against DENV-2
Procedure, shortened: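 DENV-2 New Guinea C was propagated in C6/36 cells (L15, 3% FBS, 28 °C). 2-fold dilutions were made: extract fraction 166.67 to 0.08 μg/mL, flavonoids 500.00 to 15.63 μg/mL. Each was preincubated 1 h with 90 PFU, then adsorbed 1 h at 37 °C on BHK-21 monolayers (RPMI-1640, 10% FBS). Plates had 1% carboxymethylcellulose overlay for 6 d, then crystal violet plaque count. Run in duplicate, with mAb 3H5 as positive control. IC50 came from % plaque reduction curves.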

[4] = tested on: BHK-21 cells; experiment: MTT cell viability and proliferation assay, BHK-21 cells; assay type: cell-based, baby hamster; settings: at concentrations tested in PRNT
Procedure, shortened: (§1)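 BHK-21 monolayers were exposed to test compound for 48 h at 37 °C, 5% CO2, at the concentrations used in neutralization tests. MTT was added for 4 h, then 100 g/L SDS in 0.01 mol/L HCl overnight in the dark at room temperature. OD was read at 570 nm. Inhibition rate was taken relative to solvent-treated cells, and CC50 came from the concentration plot. Experiments were repeated; mean and standard deviation reported.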

[5] = tested on: HSV-1; settings: cited from earlier work
[6] = MTT cell viability and proliferation assay, BHK-21 cells; assay type: cell-based, baby hamster; settings: hamster, BHK-21 cells (monolayers)
Procedure, shortened: as §1

[7] = in vitro; settings: mouse

Row | Structure (SMILES) | Duration of inhibition of viral infectivity [1] | IC50 against MHV [1] | MHV inhibition [1] | MIC, anti-MHV activity [1] | Selectivity index (MHV) [1] | IC50 ([1]; Murine coronavirus) [µg/mL] | MIC ([1]; Murine coronavirus, read-out: MIC, anti-MHV activity) [µg/mL] | Cytotoxicity on CCL9.1 cells [2] | Anti-DENV-2 activity ([3]; PRNT, 500.00 down to 15.63 μg/mL) | Cytotoxicity to BHK cells [4] | Activity on HSV-1 among flavonoids [5] | Antiviral activity against MHV [1] | Selectivity index (DENV-2) [3] | IC50 [3] [µg/mL] | CC50 at 48 h [6] [µg/mL] | IC50 ([1]; Murine coronavirus, 1 h) [µg/mL] | CC50 ([2]; mouse) [µg/mL] | CC50 [7] [µg/mL]
1 | CN(C)CCCSc1ccccc1NC(=O)/C=C/c1ccccc1 [Cinanserin, cinanserin hydrochloride] | 2 days | 62.50 µg/mL | no viral inhibition; also recorded: could not inhibit MHV | 62.50 µg/mL and 62.5 µg/mL | >4.00 ^c and >2.00 ^c | 31.2 | 31.2 | minimal or no cytotoxicity | – | – | – | – | – | – | – | – | – | –
2 | C[C@@H]1O[C@@H](OC[C@H]2O[C@@H](Oc3c(-c4ccc(O)c(O)c4)oc4cc(O)cc(O)c4c3=O)[C@H](O)[C@@H](O)[C@@H]2O)[C@H](O)[C@H](O)[C@H]1O [Rutin, quercetin-3-rutinoside] | – | NIL | – | – | – | – | – | – | no anti-DENV-2 activity was detected | without cytotoxicity | no effect at all | did not exhibit antiviral activity | – | – | – | – | – | –
3 | C[C@@H]1O[C@@H](Oc2c(-c3ccc(O)c(O)c3)oc3cc(O)cc(O)c3c2=O)[C@H](O)[C@H](O)[C@H]1O [Quercitrin, quercetin-3-L-rhamnoside] | – | NIL | – | – | – | – | – | – | – | did not cause cytotoxicity | – | did not exhibit antiviral activity | >1.07 ^c | 467 (≈ 1040 µM) | – | – | – | –
4 | O=c1c(O)c(-c2ccc(O)c(O)c2)oc2cc(O)cc(O)c12 [Quercetin, quercetin] | up to 6 d | – | – | – | 0.93 | – | – | – | – | – | highest activity | – | 0.88 | 177 (≈ 585 µM) | 155 (≈ 514 µM) | 125 (≈ 414 µM) | 116.52 (≈ 386 µM) | 116 (≈ 385 µM)

Reference: PMC7104935 (Asian Pacific Journal of Tropical Medicine, 2015)
